The values that follow come from ChEMBL document CHEMBL3232745, “Design, synthesis and evaluation of novel diaryl pyrrolopyrimidine and pyrrolothiazine derivatives as inhibitors of tumor necrosis factor stimulated gene-14 (TSG-14) production” (2014).

The structures appear in SMILES notation.

The assay deals with Rattus norvegicus. In words: Antiinflammatory activity in albino rat assessed as inhibition of LPS-induced TSG-14 production at 30 mg/kg, po administered 30 mins before LPS challenge measured after 4 to 6 hrs by ELISA relative to control. Format: functional. The method, boiled down: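 Male albino rats (~200 g), three per group, dosed orally with compound suspended in 0.5% carboxymethylcellulose. LPS (Escherichia coli B055/B5, 0.1 mg/kg ip) was given 30 min after dosing. Sera were collected 4-6 h after LPS and assayed in duplicate by sandwich ELISA for rat PTX3/TSG-14 (detection limit <0.02 ng/mL). Percent inhibition was taken against an untreated LPS control, as mean ± S.E.M. (n = 3).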
In general terms: In an ELISA, binding on a coated surface is turned into a signal by an enzyme label.
For the compound `CCSc1nc2c(cc(-c3ccc(Cl)cc3)n2-c2ccccc2)c(=N)s1`, the inhibition in vivo (in general, the change of the read-out against control, counted positive when it falls) at 30 mg/kg was found to be 1%.
As to `CCC(C)Sc1nc2c(cc(-c3ccc(Br)cc3)n2-c2ccccc2)c(=N)s1` (stereo not given), the inhibition in vivo at 30 mg/kg worked out at 70%.
Regarding `CCn1c(=S)[nH]c2c(cc(-c3ccc(Br)cc3)n2-c2ccccc2)c1=N`, the inhibition in vivo at 30 mg/kg was 80%.
To `CCn1c(=S)[nH]c2c(cc(-c3ccc(Cl)cc3)n2-c2ccccc2)c1=N` belongs 61%; to `CCC(C)Sc1nc2c(cc(-c3ccc(Cl)cc3)n2-c2ccccc2)c(=N)s1` (stereo not given), 2%.
For `CCC(C)Sc1nc2c(cc(-c3ccccc3)n2-c2ccccc2)c(=N)s1` (stereo not given) the value was 50%.
For `CCSc1nc2c(cc(-c3ccc(Br)cc3)n2-c2ccccc2)c(=N)s1` the value was 1%; for `N=c1sc(=S)[nH]c2c1cc(-c1ccc(Cl)cc1)n2-c1ccccc1`, 2%.
For the compound `N=c1sc(=S)[nH]c2c1cc(-c1ccccc1)n2-c1ccccc1`, the inhibition in vivo at 30 mg/kg stood at 0%.
On to `N=c1sc(=S)[nH]c2c1cc(-c1ccc(Br)cc1)n2-c1ccccc1`, for which the inhibition in vivo at 30 mg/kg came to 44%.
For `N=c1c2cc(-c3ccccc3)n(-c3ccccc3)c2[nH]c(=S)n1N` the value was 23%; for `Cc1ccc(-c2cc3c(=N)sc(=S)[nH]c3n2-c2ccccc2)cc1`, 0%.
For `CCSc1nc2c(cc(-c3ccccc3)n2-c2ccccc2)c(=N)s1` the value was 0%; for `CCC(C)Sc1nc2c(cc(-c3ccc(C)cc3)n2-c2ccccc2)c(=N)s1` (stereo not given), 2%; for `N=c1c2cc(-c3ccc(Br)cc3)n(-c3ccccc3)c2[nH]c(=S)n1N`, 33%.
For `CCn1c(=S)[nH]c2c(cc(-c3ccc(C)cc3)n2-c2ccccc2)c1=N` the value was 60%; for `N=c1c2cc(-c3ccc(Cl)cc3)n(-c3ccccc3)c2[nH]c(=S)n1N`, 0%; for `CCn1c(=S)[nH]c2c(cc(-c3ccccc3)n2-c2ccccc2)c1=N`, 65%.
For the compound `Cc1ccc(-c2cc3c(=N)n(N)c(=S)[nH]c3n2-c2ccccc2)cc1`, the inhibition in vivo at 30 mg/kg was found to be 0%.
For `CCSc1nc2c(cc(-c3ccc(C)cc3)n2-c2ccccc2)c(=N)s1` the value was 0%.
